Measured values reported in ChEMBL document CHEMBL3797061, “Characterizing the Covalent Targets of a Small Molecule Inhibitor of the Lysine Acetyltransferase P300” (ACS Med Chem Lett, 2016).
Calls of active or inactive are those of the source. The rule behind the calls is not given here.

Columns and labels:
[1] = target: Heat shock protein HSP 90-beta (Homo sapiens) (UniProt P08238); test: Binding affinity to HSP90AB1 in HEK293 proteomes assessed as spectral count ratio at 20 uM incubated for 16 hrs by TAMRA biotin-azide dye based LC-MS/MS analysis relative to control
Chain of Heat shock protein HSP 90-beta (Homo sapiens) (P08238 whole entry): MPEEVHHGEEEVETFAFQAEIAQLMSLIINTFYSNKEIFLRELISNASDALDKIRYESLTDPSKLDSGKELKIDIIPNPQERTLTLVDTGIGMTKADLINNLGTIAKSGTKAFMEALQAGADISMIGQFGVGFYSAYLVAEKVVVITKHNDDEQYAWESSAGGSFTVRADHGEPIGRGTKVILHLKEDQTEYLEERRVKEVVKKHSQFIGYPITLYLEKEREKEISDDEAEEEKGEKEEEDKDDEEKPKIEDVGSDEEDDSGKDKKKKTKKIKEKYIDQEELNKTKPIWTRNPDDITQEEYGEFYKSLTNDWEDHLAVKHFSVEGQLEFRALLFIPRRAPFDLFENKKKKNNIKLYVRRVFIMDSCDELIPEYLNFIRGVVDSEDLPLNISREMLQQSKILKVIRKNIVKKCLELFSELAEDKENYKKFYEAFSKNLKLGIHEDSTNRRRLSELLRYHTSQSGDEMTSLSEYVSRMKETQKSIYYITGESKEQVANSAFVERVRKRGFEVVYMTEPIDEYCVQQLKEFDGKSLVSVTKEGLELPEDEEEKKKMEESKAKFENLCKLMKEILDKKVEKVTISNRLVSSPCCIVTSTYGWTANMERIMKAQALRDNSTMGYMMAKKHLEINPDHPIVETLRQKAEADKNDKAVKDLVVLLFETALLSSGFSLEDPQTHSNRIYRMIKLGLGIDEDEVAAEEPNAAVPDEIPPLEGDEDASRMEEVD
Procedure, shortened: (§1)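 HEK-293 proteome labeled with alkyne probe, then enriched and identified by LC–MS/MS. Spectral counts compared with a no-probe control.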

[2] = target: Tubulin beta-5 chain (Homo sapiens) (UniProt P07437); test: Binding affinity to TUBB in HEK293 proteomes assessed as spectral count ratio at 20 uM incubated for 16 hrs by TAMRA biotin-azide dye based LC-MS/MS analysis relative to control; procedure, shortened: as §1
[3] = target: D-3-phosphoglycerate dehydrogenase (Homo sapiens) (UniProt O43175); test: Binding affinity to PHGDH in HEK293 proteomes at 20 uM incubated for 16 hrs by TAMRA biotin-azide dye based LC-MS/MS analysis; format: cell-based; procedure, shortened: as §1
[4] = target: Creatine kinase B-type (Homo sapiens) (UniProt P12277); test: Binding affinity to CKB in HEK293 proteomes assessed as spectral count ratio at 20 uM incubated for 16 hrs by TAMRA biotin-azide dye based LC-MS/MS analysis relative to control; procedure, shortened: as §1
Chain of Creatine kinase B-type (Homo sapiens) (P12277 whole entry): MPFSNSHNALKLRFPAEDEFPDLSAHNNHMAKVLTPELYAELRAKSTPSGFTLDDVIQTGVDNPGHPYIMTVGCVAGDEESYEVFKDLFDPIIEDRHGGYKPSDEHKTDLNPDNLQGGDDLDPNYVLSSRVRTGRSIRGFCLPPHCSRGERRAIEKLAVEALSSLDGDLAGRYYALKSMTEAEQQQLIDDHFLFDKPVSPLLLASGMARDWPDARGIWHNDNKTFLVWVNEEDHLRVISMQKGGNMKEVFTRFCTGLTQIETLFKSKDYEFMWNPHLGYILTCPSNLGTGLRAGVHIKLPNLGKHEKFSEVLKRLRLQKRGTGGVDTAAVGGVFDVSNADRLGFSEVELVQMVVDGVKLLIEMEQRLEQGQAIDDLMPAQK

[5] = target: Tubulin alpha-1C chain (Homo sapiens) (UniProt Q9BQE3); test: Binding affinity to TUBA1C in HEK293 proteomes assessed as spectral count ratio at 20 uM incubated for 16 hrs by TAMRA biotin-azide dye based LC-MS/MS analysis relative to control; procedure, shortened: as §1
[6] = target: Alpha-enolase (Homo sapiens) (UniProt P06733); test: Binding affinity to ENO1 in HEK293 proteomes assessed as spectral count ratio at 20 uM incubated for 16 hrs by TAMRA biotin-azide dye based LC-MS/MS analysis relative to control; procedure, shortened: as §1
Chain of Alpha-enolase (Homo sapiens) (P06733 whole entry): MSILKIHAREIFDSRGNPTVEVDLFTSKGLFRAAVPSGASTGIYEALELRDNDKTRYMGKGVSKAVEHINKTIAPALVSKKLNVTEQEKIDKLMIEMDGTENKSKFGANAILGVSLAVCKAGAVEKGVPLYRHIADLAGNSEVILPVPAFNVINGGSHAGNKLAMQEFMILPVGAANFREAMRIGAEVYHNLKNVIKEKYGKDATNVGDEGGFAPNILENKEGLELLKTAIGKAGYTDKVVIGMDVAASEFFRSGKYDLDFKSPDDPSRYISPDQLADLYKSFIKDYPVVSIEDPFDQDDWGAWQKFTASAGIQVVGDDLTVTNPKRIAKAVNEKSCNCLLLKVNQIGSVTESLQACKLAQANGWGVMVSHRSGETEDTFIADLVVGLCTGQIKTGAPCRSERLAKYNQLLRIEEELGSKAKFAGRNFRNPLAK

[7] = target: 60 kDa heat shock protein, mitochondrial (Homo sapiens) (UniProt P10809); test: Binding affinity to HSPD1 in HEK293 proteomes assessed as spectral count ratio at 20 uM incubated for 16 hrs by TAMRA biotin-azide dye based LC-MS/MS analysis relative to control; procedure, shortened: as §1
Chain of 60 kDa heat shock protein, mitochondrial (Homo sapiens) (P10809 whole entry): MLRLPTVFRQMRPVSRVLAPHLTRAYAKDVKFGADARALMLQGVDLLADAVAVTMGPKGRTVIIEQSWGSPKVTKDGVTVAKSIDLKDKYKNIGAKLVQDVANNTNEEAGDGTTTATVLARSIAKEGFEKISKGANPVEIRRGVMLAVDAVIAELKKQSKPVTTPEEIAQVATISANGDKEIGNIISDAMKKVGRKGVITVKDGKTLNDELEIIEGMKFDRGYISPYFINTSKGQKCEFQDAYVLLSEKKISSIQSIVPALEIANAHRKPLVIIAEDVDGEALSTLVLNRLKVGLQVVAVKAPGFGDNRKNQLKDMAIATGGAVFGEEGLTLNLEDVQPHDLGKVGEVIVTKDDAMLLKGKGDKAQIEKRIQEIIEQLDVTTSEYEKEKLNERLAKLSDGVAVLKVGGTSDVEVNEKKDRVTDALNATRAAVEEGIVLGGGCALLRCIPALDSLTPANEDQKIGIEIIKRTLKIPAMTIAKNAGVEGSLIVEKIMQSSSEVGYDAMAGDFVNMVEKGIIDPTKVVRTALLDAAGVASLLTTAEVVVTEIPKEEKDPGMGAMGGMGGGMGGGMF

[8] = target: Pyruvate kinase PKM (Homo sapiens) (UniProt P14618); test: Binding affinity to PKM in HEK293 proteomes assessed as spectral count ratio at 20 uM incubated for 16 hrs by TAMRA biotin-azide dye based LC-MS/MS analysis relative to control; procedure, shortened: as §1
Chain of Pyruvate kinase PKM (Homo sapiens) (P14618 2-531 limits assumed): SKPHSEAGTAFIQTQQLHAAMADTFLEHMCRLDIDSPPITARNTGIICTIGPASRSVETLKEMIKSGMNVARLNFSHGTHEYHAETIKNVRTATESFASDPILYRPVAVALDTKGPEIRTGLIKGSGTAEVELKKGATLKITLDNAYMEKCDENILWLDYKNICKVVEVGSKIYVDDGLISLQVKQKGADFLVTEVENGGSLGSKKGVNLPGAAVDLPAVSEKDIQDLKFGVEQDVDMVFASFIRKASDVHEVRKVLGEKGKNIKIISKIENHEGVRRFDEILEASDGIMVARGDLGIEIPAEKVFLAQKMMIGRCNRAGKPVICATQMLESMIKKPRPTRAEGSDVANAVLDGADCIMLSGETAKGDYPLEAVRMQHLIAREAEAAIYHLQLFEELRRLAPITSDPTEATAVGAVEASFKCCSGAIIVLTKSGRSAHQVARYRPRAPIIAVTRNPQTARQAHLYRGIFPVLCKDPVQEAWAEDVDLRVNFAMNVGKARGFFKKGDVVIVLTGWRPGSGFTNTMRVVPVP

[9] = target: Tubulin alpha-8 chain (Homo sapiens) (UniProt Q9NY65); test: Binding affinity to TUBA8 in HEK293 proteomes assessed as spectral count ratio at 20 uM incubated for 16 hrs by TAMRA biotin-azide dye based LC-MS/MS analysis relative to control; procedure, shortened: as §1
[10] = target: Tubulin beta-2A chain (Homo sapiens) (UniProt Q13885); test: Binding affinity to TUBB2A in HEK293 proteomes assessed as spectral count ratio at 20 uM incubated for 16 hrs by TAMRA biotin-azide dye based LC-MS/MS analysis relative to control; procedure, shortened: as §1
[11] = target: Elongation factor 1-alpha 1 (Homo sapiens) (UniProt P68104); test: Binding affinity to EEF1A1 in HEK293 proteomes assessed as spectral count ratio at 20 uM incubated for 16 hrs by TAMRA biotin-azide dye based LC-MS/MS analysis relative to control; procedure, shortened: as §1
[12] = target: Tubulin beta-4A chain (Homo sapiens) (UniProt P04350); test: Binding affinity to TUBB4A in HEK293 proteomes assessed as spectral count ratio at 20 uM incubated for 16 hrs by TAMRA biotin-azide dye based LC-MS/MS analysis relative to control; procedure, shortened: as §1
[13] = target: Histone acetyltransferase p300 (Homo sapiens, UniProt Q09472); test: Inhibition of recombinant P300 catalytic domain (1284 to 1673 residues) (unknown origin) using FITC- histone H4 peptide (1 to 19 residues) as substrate by electrophoretic mobility shift assay
[14] = target: Heterogeneous nuclear ribonucleoprotein H (Homo sapiens) (UniProt P31943); test: Binding affinity to HNRNPH1 in HEK293 proteomes at 20 uM incubated for 16 hrs by TAMRA biotin-azide dye based LC-MS/MS analysis; format: cell-based; procedure, shortened: as §1
Chain of Heterogeneous nuclear ribonucleoprotein H (Homo sapiens) (P31943 whole entry): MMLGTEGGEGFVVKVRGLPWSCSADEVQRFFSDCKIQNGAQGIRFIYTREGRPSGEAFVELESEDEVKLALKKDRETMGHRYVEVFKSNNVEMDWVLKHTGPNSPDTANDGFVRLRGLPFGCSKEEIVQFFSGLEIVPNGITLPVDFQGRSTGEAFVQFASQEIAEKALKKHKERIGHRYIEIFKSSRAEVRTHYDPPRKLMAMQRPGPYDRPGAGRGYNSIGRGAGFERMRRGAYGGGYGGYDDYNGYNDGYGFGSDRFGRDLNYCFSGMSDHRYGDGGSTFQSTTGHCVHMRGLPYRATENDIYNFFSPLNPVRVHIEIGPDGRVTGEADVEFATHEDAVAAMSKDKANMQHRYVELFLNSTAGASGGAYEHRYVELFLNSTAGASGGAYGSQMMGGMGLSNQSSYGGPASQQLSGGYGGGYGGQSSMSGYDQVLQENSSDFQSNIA

HEK293 [15] = test: Binding affinity to HEK293 proteomes assessed as compound-Cysteine adduct formation at 1 uM incubated for 24 hrs by LC-MS/MS analysis; format: cell-based; details: Homo sapiens
[16] = target: Heat shock 70 kDa protein 1A/1B (Homo sapiens) (UniProt P0DMV8+P0DMV9); test: Binding affinity to HSPA1A/HSPA1B in HEK293 proteomes assessed as spectral count ratio at 20 uM incubated for 16 hrs by TAMRA biotin-azide dye based LC-MS/MS analysis relative to control; format: protein assay; procedure, shortened: as §1
Chain of Heat shock 70 kDa protein 1A/1B (Homo sapiens) (P0DMV8 whole entry, looked up): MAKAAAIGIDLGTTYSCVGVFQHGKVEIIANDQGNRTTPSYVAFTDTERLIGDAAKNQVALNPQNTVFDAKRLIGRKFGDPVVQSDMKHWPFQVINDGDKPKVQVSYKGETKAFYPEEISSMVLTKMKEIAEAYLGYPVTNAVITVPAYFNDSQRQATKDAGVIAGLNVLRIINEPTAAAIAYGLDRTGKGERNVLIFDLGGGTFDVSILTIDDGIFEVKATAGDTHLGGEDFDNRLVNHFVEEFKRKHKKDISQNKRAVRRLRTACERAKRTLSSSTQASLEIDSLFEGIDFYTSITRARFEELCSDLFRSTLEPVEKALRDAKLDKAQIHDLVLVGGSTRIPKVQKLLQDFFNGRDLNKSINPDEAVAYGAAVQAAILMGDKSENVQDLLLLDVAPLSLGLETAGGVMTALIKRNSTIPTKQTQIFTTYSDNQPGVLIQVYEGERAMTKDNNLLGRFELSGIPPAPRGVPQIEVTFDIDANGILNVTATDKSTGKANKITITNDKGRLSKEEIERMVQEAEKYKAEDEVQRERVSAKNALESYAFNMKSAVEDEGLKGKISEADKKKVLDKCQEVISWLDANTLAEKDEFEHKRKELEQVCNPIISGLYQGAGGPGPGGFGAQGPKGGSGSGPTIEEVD
Chain of Heat shock 70 kDa protein 1A/1B (Homo sapiens) (P0DMV9 whole entry, looked up): as the sequence (P0DMV8 whole entry, looked up) above

[17] = target: Eukaryotic initiation factor 4A-I (Homo sapiens) (UniProt P60842); test: Binding affinity to EIF4A1 in HEK293 proteomes assessed as spectral count ratio at 20 uM incubated for 16 hrs by TAMRA biotin-azide dye based LC-MS/MS analysis relative to control; procedure, shortened: as §1
[18] = target: Tubulin alpha-1A chain (Homo sapiens) (UniProt Q71U36); test: Binding affinity to TUBA1A in HEK293 proteomes assessed as spectral count ratio at 20 uM incubated for 16 hrs by TAMRA biotin-azide dye based LC-MS/MS analysis relative to control; procedure, shortened: as §1
Chain of Tubulin alpha-1A chain (Homo sapiens) (Q71U36 whole entry, looked up): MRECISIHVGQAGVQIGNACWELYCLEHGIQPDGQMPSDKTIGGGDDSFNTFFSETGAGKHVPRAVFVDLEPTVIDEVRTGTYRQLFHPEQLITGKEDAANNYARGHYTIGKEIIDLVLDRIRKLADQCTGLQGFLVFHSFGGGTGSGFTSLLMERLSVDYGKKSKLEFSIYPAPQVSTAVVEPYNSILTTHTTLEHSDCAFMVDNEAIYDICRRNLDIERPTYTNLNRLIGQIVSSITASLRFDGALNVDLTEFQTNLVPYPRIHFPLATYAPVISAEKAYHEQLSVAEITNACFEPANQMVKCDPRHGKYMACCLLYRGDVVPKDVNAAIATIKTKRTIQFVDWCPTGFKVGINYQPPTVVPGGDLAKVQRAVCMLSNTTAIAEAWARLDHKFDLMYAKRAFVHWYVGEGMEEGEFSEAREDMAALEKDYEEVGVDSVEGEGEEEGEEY

HEK293 [19] = test: Binding affinity to HEK293 proteomes incubated for 16 hrs using TAMRA-azide dye by SDS-PAGE based fluorescence analysis; format: cell-based; details: Homo sapiens
Procedure, shortened: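 HEK-293 cell lysate was incubated 16 h with alkyne probe (5–50 μM) and then conjugated to a fluorescent azide by Cu-catalysed [3+2] cycloaddition. Reactions were quenched in loading buffer without boiling. Proteins were resolved by SDS-PAGE and covalent labeling was imaged by in-gel fluorescence.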

HEK293 [20] = test: Binding affinity to HEK293 proteomes at 1 uM incubated for 16 hrs using TAMRA-azide dye by SDS-PAGE based fluorescence analysis in presence of iodoacetamide; format: cell-based; details: Homo sapiens
Procedure, shortened: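 Proteomes were preincubated with iodoacetamide before alkyne-probe treatment. Probe labeling then proceeded by click conjugation to a fluorescent azide, SDS-PAGE without boiling, and fluorescence imaging to test for cysteine-directed labeling.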

[21] = target: Actin, cytoplasmic 1 (Homo sapiens) (UniProt P60709); test: Binding affinity to ACTB in HEK293 proteomes assessed as spectral count ratio at 20 uM incubated for 16 hrs by TAMRA biotin-azide dye based LC-MS/MS analysis relative to control; procedure, shortened: as §1
[22] = target: Tubulin alpha-1B chain (Homo sapiens) (UniProt P68363); test: Binding affinity to TUBA1B in HEK293 proteomes assessed as spectral count ratio at 20 uM incubated for 16 hrs by TAMRA biotin-azide dye based LC-MS/MS analysis relative to control; procedure, shortened: as §1
Chain of Tubulin alpha-1B chain (Homo sapiens) (P68363 whole entry, looked up): as the sequence (Q71U36 whole entry, looked up) above, with G232S, T340S counted along it

Tubulin (Sus scrofa) = Tubulin (Sus scrofa) (UniProt P02554+P02550); test: Inhibition of porcine brain tubulin polymerization assessed as decrease in rate of microtubule formation incubated up to 1 hr by fluorescence analysis
Procedure, shortened: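 Porcine tubulin was preincubated with compound and polymerization was then followed by a fluorescence assay. Read-outs were the rate of microtubule formation and final polymer mass. CaCl2 served as the positive control for inhibition.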

For `C#CCNC(=O)c1ccc(N2N=C(C)/C(=C/c3ccc(-c4cc(C)c(C)cc4[N+](=O)[O-])o3)C2=O)cc1`, the fold change (FC) [1] was 16, the fold change (FC) [2] was 36 and the Activity [3] was “Active”. The fold change (FC) [4] was 9, the fold change (FC) [5] was 25 and the fold change (FC) [6] was 7. For the same molecule, the fold change (FC) [7] was 24, the fold change (FC) [8] was 16 and the fold change (FC) [9] was 64. For the same molecule, the fold change (FC) [10] was 25, the fold change (FC) [11] was 12 and the fold change (FC) [12] was 19. The IC50 [13] was 14.1 µM, the Activity [14] was “Active” and the Activity (HEK293 [15]) was “Active”. The fold change (FC) [16] was 8, the fold change (FC) [17] was 17 and the fold change (FC) [18] was 25. The Activity (HEK293 [19]) was “Dose-dependent effect”, the Activity (HEK293 [20]) was “inactive” and the fold change (FC) [21] was 4. For the same molecule, the fold change (FC) [22] was 25.
For `CC1=NN(c2ccc(C(=O)O)cc2)C(=O)/C1=C\c1ccc(-c2cc(C)c(C)cc2[N+](=O)[O-])o1`, the inhibition (Tubulin (Sus scrofa)) was “Dose-dependent effect”.
